Calls of active or inactive are those of the source. No cut-off for these calls is given here.
Key:
MGL8 = assay: Growth inhibition of human MGL8 cells at 5 uM after 48 hrs; format: functional, cell-based
Outline: (§1)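 MGL-8 lymphoblasts seeded at 22 × 10⁴ cells/mL in stationary suspension in RPMI 1640 with 10% fetal calf serum, penicillin and streptomycin; 48 h at 37 °C; cells counted by Coulter counter; growth expressed as % of untreated control; significance tested (p < 0.01).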

[1] = Growth inhibition of human MGL8 cells at 50 uM after 48 hrs relative to control; format: functional; conditions: MGL8, 48 h, read-out: GI; outline: as §1
[2] = Growth inhibition of human MGL8 cells at 500 uM after 48 hrs relative to control; format: functional; conditions: MGL8, 48 h, read-out: GI; outline: as §1
Bacillus subtilis = assay: Antibacterial activity against Bacillus subtilis at 1 mg/ml; format: functional, organism-based
Outline: (§2)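 Organisms grown on agar plates at 37 °C. Compound dissolved at 1 mg/mL in methanol, applied to a 2-cm disk, and the disk placed on agar streaked with the organism.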

[3] = tested on: Saccharomyces pastorianus; assay: Antifungal activity against Saccharomyces pastorianus at 1 mg/ml; format: functional, organism-based; outline: as §2
Human alphaherpesvirus 2 = assay: Antiviral activity against HSV2 infected in BHK cells assessed as reduction of viral plaque at 4 uM after 24 hrs; format: functional
Outline: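 BHK confluent monolayers in 24-well trays; supernatant removed and 50 μL virus dilution added per well; 2 h at 37 °C, 5% CO2, 100% humidity with intermittent agitation. Eagle's medium containing tryptose phosphate broth and calf serum then added; viral plaques counted after 24 h.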

[4] = Immunosuppressive activity against PHA-stimulated proliferation in rat T-lymphocytes assessed as cell viability at 1 uM […] by [3H]thymidine incorporation method relative to control; format: functional; conditions: read-out: Activity
Escherichia coli = assay: Antibacterial activity against Escherichia coli at 1 mg/ml; format: functional, organism-based; outline: as §2
Pseudomonas aeruginosa = assay: Antibacterial activity against Pseudomonas aeruginosa at 1 mg/ml; format: functional, organism-based; outline: as §2
T-cell = assay: Immunosuppressive activity against PHA-stimulated proliferation in rat T-lymphocytes assessed as cell viability at 0.01 to 0.1 uM […] by [3H]thymidine incorporation method relative to control; format: functional, cell-based
Candida albicans = assay: Antifungal activity against Candida albicans at 1 mg/ml; format: functional, organism-based; outline: as §2
[5] = tested on: Salmonella enterica subsp. enterica serovar Gallinarum; assay: Antibacterial activity against Salmonella gallinarum at 1 mg/ml; format: functional, organism-based; outline: as §2
Neurospora crassa = assay: Antifungal activity against Neurospora crassa at 1 mg/ml; format: functional, organism-based; outline: as §2
Proteus vulgaris = assay: Antibacterial activity against Proteus vulgaris at 1 mg/ml; format: functional, organism-based; outline: as §2
Serratia marcescens = assay: Antibacterial activity against Serratia marcescens at 1 mg/ml; format: functional, organism-based; outline: as §2
Ralstonia solanacearum = assay: Antibacterial activity against Pseudomonas solanacearum at 1 mg/ml; format: functional, organism-based
Outline: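 Agar disk diffusion: test compound at 1 mg/mL in methanol, applied to a 2-cm disk laid on agar plates streaked with the organism.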

Micrococcus luteus = assay: Antibacterial activity against Sarcina lutea at 1 mg/ml; format: functional, organism-based; outline: as §2
[6] = Immunosuppressive activity against PHA-stimulated proliferation in rat T-lymphocytes assessed as cell viability at 100 uM after 6 days by [3H]thymidine incorporation method relative to control; format: functional; conditions: read-out: Activity
Outline: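 Rat lymphocytes incubated 6 days at 37 °C with 100 μM compound; result expressed as percentage of viable lymphocytes.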

Staphylococcus aureus = assay: Antibacterial activity against Staphylococcus aureus at 1 mg/ml; format: functional, organism-based; outline: as §2

Compound	growth inhibition (GI) (MGL8)	inhibition of growth at 50 µM [1] [%]	inhibition of growth at 500 µM [2] [%]	Activity (Bacillus subtilis)	Activity [3]	Activity (Human alphaherpesvirus 2)	thymidine incorporation of control at 1 µM [4] [%]	Activity (Escherichia coli)	Activity (Pseudomonas aeruginosa)	Activity (T-cell)	Activity (Candida albicans)	Activity [5]	Activity (Neurospora crassa)	Activity (Proteus vulgaris)	Activity (Serratia marcescens)	Activity (Ralstonia solanacearum)	Activity (Micrococcus luteus)	viability at 100 µM [6] [%]	Activity (Staphylococcus aureus)
O=c1[nH]c(=O)n([C@@H]2O[C@H](CO)[C@@H](O)[C@H]2O)cc1I	inactive	32	9	–	–	–	–	–	–	–	–	–	–	–	–	–	–	–	–
Cc1cn([C@@H]2OC[C@@](O)(CO)[C@H]2O)c(=O)[nH]c1=O	inactive	95	83	inactive	inactive	inactive	56	inactive	inactive	inactive	inactive	inactive	inactive	inactive	inactive	inactive	inactive	89	inactive
Nc1ncnc2c1ncn2[C@@H]1OC[C@](O)(CO)[C@H]1O	–	–	–	–	–	–	159	–	–	inactive	–	–	–	–	–	–	–	91	–
O=c1[nH]c(=O)n([C@@H]2OC[C@@](O)(CO)[C@H]2O)cc1I	inactive	24	6	–	–	inactive	–	–	–	–	–	–	–	–	–	–	–	–	–
CC(=O)O[C@H]1[C@H](n2cc(Br)c(=O)[nH]c2=O)OC[C@@]12COC(=O)O2	–	–	–	inactive	inactive	–	–	inactive	inactive	–	inactive	inactive	inactive	inactive	inactive	inactive	inactive	–	inactive
CC(=O)O[C@H]1[C@H](n2cc(I)c(=O)[nH]c2=O)OC[C@@]12COC(=O)O2	–	–	–	inactive	inactive	–	–	inactive	inactive	–	inactive	inactive	inactive	inactive	inactive	inactive	inactive	–	inactive
O=c1ccn([C@@H]2OC[C@@](O)(CO)[C@H]2O)c(=O)[nH]1	inactive	100	72	inactive	inactive	inactive	16	inactive	inactive	inactive	inactive	inactive	inactive	inactive	inactive	inactive	inactive	90	inactive
Nc1ncnc2c1ncn2[C@@H]1O[C@H](CO)[C@@H](O)[C@@H]1O [VIDARABINE]	–	–	–	–	–	–	71	–	–	–	–	–	–	–	–	–	–	94	–
Nc1ccn([C@@H]2O[C@H](CO)[C@@H](O)[C@@H]2O)c(=O)n1 [CYTARABINE]	–	–	–	–	–	–	18	–	–	inactive	–	–	–	–	–	–	–	76	–
Nc1ncnc2c1ncn2[C@@H]1OC[C@@](O)(CO)[C@H]1O	–	–	–	–	–	42%	14	–	–	–	–	–	–	–	–	–	–	85	–
O=c1[nH]c(=O)n([C@@H]2O[C@H](CO)[C@@H](O)[C@H]2O)cc1Br	inactive	40	11	–	–	–	–	–	–	–	–	–	–	–	–	–	–	–	–
O=c1[nH]c(=O)n([C@@H]2OC[C@@](O)(CO)[C@H]2O)cc1Br	inactive	52	13	–	–	inactive	–	–	–	–	–	–	–	–	–	–	–	–	–
NC(=O)c1ncn([C@@H]2O[C@H](CO)[C@@H](O)[C@H]2O)n1 [RIBAVIRIN]	–	–	–	–	–	–	127	–	–	–	–	–	–	–	–	–	–	–	–

Reference: ChEMBL document CHEMBL3244180, “Synthesis of branched-chain apiosylpyrimidines and their inhibition of lymphocyte proliferation” (1978)
